PMC2668213 (Journal of medicinal chemistry, 2008)

Tests used:
SERT [1] = test: MicroPET baseline regional brain uptake in anesthetized cynomolgus monkeys; format: in vivo, cynomolgus monkey
SERT [2] = test: HRRT PET baseline study in awake rhesus monkey; format: in vivo
[3] = Protein-bound tracer in plasma; format: in vivo, cynomolgus monkey; details: range over the time points of the study
Method in brief: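 Arterial plasma was sampled after injection of the fluorine-18 labelled test compound during a baseline microPET study in a cynomolgus monkey. Samples spanned 1 to 180 min post-injection. The percentage of tracer bound to plasma protein was determined at each time point. The same samples underwent radio-HPLC metabolite analysis.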

Row | SMILES | time of peak uptake, caudate (SERT [1]; anesthetized) [min] | time of peak uptake, cerebellum (SERT [1]; anesthetized) | time of peak uptake, medulla (SERT [1]; anesthetized) [min] | time of peak uptake, midbrain (SERT [1]; anesthetized) [min] | time of peak uptake, pons (SERT [1]; anesthetized) [min] | time of peak uptake, putamen (SERT [1]; anesthetized) [min] | time of peak uptake, thalamus (SERT [1]; anesthetized) [min] | time at which uptake ratios stabilize (SERT [1]; anesthetized cynomolgus monkey) | time at which washout from the SERT-rich brain regions begins (SERT [1]; anesthetized cynomolgus monkey) | time at which washout from the cerebellum begins (SERT [1]; anesthetized cynomolgus monkey) | time of peak uptake, caudate (SERT [2]; awake rhesus) [min] | time of peak uptake, cerebellum (SERT [2]; awake rhesus) [min] | time of peak uptake, medulla (SERT [2]; awake rhesus) [min] | time of peak uptake, midbrain (SERT [2]; awake rhesus) [min] | time of peak uptake, pons (SERT [2]; awake rhesus) [min] | time of peak uptake, putamen (SERT [2]; awake rhesus) [min] | time of peak uptake, thalamus (SERT [2]; awake rhesus) [min] | time of peak uptake in thalamus, putamen, midbrain, and caudate (SERT [2]; awake rhesus monkey) | percentage of protein-bound tracer in plasma [3] | time of peak uptake in the SERT-rich brain regions (SERT [1]; anesthetized cynomolgus monkey) [min]
1 | O=C(OCC[18F])C1C2CCC(CC1c1cccc(/C=C\I)c1)N2 (stereo not drawn) [[^18F]1, 2β-Carbo(2-[^18F]fluoroethoxy)-3β-(3′-((Z)-2-iodoethenyl)phenyl)nortropane] | 55 | ~ 27 min | 35 | 45 | 45 | 45 | 45 | ~ 175 minutes | ~ 65 minutes | ~ 27 minutes | 45 | 45 | 35 | 45 | 85 | 45 | 45 | ~ 45 min | 5.6 - 8.5% | 
2 | O=C(OCC[18F])C1C2CCC(CC1c1cccc(/C=C\Br)c1)N2 (stereo not drawn) [[^18F]2, 2β-Carbo(2-[^18F]fluoroethoxy)-3β-(3′-((Z)-2-bromoethenyl)phenyl)nortropane] |  | ~ 30 min |  |  |  |  |  |  |  |  |  |  |  |  |  |  |  |  |  | 55 to 65
3 | O=C(OCCC[18F])C1C2CCC(CC1c1cccc(/C=C\Br)c1)N2 (stereo not drawn) [[^18F]4, 2β-Carbo(3-[^18F]fluoropropoxy)-3β-(3′-((Z)-2-bromoethenyl)phenyl)nortropane] |  |  |  |  |  |  |  |  |  |  |  |  |  |  |  |  |  |  |  | 35 to 45
